Laboratory results published in the M2OR odorant receptor database.

Key:
Details in all cases: stereoisomer not certain
[1] = target: T1, OR10H1 (Homo sapiens) (UniProt Q9Y4A9)
T1 sequence (whole entry): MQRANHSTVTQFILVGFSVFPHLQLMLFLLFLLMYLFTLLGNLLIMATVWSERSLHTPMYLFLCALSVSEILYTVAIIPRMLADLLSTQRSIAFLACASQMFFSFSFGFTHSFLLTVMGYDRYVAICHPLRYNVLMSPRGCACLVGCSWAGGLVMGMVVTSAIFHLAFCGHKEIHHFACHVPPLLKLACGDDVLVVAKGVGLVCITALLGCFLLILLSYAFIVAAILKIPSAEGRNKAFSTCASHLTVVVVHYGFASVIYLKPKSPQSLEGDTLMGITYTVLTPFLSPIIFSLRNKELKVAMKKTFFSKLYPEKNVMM
In short: (§1)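 Whether a receptor–molecule pair is responsive (active) rests on the original authors' judgment that its measured signal was statistically different from baseline. Pairs without that judgment are non-responsive (inactive). Sources used varied assay methods, commonly transient luciferase assays in mammalian cell lines.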

[2] = target: T2, OR10J5 (Homo sapiens) (UniProt Q8NHC4)
T2 sequence (whole entry): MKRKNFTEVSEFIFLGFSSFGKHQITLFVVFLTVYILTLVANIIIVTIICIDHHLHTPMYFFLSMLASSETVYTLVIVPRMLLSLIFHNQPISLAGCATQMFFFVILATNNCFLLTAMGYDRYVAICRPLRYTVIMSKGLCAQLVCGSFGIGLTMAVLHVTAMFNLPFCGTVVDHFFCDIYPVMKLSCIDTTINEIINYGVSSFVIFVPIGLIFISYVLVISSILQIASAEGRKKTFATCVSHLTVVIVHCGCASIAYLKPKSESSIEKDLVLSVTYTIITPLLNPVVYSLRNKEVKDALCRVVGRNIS
In short: as §1

[3] = target: T3, OR10G2 (Homo sapiens) (UniProt Q8NGC3)
T3 sequence (whole entry): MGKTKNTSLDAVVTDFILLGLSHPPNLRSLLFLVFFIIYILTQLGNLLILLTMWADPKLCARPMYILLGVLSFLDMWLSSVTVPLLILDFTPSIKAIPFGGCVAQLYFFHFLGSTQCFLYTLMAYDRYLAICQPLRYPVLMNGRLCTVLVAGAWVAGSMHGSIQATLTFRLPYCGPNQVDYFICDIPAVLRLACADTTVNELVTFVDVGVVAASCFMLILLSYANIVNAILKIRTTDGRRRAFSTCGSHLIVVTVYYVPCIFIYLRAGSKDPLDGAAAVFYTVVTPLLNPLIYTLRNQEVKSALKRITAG
In short: as §1

[4] = target: T4, OR10G3 (Homo sapiens) (UniProt Q8NGC4)
T4 sequence (whole entry): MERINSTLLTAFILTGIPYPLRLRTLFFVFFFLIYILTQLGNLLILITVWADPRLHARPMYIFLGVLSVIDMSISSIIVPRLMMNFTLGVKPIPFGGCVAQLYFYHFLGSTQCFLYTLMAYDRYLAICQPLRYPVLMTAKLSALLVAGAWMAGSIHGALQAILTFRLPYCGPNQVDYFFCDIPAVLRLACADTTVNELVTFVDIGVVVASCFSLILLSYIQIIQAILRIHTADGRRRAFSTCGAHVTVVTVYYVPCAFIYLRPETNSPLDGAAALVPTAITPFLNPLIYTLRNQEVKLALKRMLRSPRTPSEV
In short: as §1

[5] = target: T5, OR10G4 (Homo sapiens) (UniProt Q8NGN3)
T5 sequence (whole entry): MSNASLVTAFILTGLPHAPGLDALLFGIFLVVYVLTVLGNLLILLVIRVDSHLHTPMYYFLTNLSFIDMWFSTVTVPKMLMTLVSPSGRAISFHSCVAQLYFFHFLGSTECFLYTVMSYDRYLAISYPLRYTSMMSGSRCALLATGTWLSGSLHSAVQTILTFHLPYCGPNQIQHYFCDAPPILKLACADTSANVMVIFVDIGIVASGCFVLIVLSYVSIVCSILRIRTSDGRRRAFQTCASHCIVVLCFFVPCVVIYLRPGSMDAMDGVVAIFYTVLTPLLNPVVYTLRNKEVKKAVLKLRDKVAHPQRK
In short: as §1

[6] = target: T6, OR10G6 (Homo sapiens) (UniProt Q8NH81)
T6 sequence (whole entry): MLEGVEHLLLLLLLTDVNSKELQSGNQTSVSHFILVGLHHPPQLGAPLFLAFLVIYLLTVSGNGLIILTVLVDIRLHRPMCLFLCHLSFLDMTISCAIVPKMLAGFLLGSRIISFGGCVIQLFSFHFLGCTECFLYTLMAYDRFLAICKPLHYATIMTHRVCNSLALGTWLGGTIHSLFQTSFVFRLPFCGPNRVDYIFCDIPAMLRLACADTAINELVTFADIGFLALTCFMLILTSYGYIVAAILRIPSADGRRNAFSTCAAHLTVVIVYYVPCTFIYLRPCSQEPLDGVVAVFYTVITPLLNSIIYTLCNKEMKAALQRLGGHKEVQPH
In short: as §1

[7] = target: T7, OR10G7 (Homo sapiens) (UniProt Q8NGN6)
T7 sequence (whole entry): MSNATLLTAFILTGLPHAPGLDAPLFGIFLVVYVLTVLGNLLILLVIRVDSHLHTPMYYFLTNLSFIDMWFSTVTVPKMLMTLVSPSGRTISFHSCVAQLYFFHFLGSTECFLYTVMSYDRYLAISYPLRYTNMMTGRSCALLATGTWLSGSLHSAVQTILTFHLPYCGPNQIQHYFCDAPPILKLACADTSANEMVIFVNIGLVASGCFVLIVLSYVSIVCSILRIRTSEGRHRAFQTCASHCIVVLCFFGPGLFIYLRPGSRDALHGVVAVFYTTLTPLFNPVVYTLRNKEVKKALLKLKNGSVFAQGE
In short: as §1

[8] = target: T8, OR10G8 (Homo sapiens) (UniProt Q8NGN5)
T8 sequence (whole entry): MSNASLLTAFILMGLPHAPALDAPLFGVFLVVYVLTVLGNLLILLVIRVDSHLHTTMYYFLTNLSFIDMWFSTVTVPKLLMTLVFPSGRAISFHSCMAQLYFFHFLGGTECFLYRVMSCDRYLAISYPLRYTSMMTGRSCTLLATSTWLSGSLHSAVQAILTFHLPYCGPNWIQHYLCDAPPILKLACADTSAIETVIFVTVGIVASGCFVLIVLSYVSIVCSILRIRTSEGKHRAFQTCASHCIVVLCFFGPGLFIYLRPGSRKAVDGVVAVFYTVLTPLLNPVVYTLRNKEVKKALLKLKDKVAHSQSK
In short: as §1

[9] = target: T9, OR10G9 (Homo sapiens) (UniProt Q8NGN4)
T9 sequence (whole entry): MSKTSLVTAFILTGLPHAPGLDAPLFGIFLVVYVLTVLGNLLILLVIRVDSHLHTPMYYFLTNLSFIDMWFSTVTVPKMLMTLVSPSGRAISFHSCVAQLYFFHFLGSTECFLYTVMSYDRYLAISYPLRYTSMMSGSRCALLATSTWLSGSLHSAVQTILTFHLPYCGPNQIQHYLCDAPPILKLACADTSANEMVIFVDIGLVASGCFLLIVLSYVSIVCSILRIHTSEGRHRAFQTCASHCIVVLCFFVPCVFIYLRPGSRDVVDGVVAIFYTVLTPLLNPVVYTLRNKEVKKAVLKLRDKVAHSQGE
In short: as §1

[10] = target: T10, OR10H2 (Homo sapiens) (UniProt O60403)
T10 sequence (whole entry): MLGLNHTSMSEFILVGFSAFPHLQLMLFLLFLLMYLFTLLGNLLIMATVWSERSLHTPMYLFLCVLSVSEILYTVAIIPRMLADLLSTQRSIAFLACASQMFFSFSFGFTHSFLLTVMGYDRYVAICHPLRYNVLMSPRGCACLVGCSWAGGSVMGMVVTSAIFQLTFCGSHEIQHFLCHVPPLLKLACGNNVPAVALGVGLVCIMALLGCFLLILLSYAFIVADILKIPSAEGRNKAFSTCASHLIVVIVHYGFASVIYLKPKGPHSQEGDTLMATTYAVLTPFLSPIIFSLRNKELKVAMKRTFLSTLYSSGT
In short: as §1

[11] = target: T11, OR10H3 (Homo sapiens) (UniProt O60404)
T11 sequence (whole entry): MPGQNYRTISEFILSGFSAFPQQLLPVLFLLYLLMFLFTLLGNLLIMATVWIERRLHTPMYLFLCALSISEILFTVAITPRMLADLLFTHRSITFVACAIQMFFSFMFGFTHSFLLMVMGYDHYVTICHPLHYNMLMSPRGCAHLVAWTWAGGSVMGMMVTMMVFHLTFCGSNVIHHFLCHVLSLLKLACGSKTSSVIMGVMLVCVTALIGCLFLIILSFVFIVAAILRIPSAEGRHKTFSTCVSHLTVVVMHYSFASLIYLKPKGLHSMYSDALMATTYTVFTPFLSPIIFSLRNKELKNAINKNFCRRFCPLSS
In short: as §1

[12] = target: T12, OR10H4 (Homo sapiens) (UniProt Q8NGA5)
T12 sequence (whole entry): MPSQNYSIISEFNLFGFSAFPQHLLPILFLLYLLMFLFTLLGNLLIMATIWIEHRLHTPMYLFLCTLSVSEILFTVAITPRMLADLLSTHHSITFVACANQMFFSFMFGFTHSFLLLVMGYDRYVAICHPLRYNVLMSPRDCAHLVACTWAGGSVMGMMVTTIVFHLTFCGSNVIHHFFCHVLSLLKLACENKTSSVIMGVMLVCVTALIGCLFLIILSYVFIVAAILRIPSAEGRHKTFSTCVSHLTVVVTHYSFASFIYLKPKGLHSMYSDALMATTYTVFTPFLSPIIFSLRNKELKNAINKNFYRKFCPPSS
In short: as §1

[13] = target: T13, OR10H5 (Homo sapiens) (UniProt Q8NGA6)
T13 sequence (whole entry): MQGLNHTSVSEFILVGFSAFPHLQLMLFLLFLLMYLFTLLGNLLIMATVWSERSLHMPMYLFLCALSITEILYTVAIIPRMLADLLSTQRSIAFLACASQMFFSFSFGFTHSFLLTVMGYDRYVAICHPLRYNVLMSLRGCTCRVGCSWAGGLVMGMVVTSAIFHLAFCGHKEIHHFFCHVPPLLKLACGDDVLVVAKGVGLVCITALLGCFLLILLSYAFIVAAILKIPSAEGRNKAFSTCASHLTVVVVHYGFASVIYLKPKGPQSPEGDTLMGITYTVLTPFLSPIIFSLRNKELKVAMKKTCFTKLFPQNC
In short: as §1

[14] = target: T14, OR10J1 (Homo sapiens) (UniProt P30954)
T14 sequence (whole entry): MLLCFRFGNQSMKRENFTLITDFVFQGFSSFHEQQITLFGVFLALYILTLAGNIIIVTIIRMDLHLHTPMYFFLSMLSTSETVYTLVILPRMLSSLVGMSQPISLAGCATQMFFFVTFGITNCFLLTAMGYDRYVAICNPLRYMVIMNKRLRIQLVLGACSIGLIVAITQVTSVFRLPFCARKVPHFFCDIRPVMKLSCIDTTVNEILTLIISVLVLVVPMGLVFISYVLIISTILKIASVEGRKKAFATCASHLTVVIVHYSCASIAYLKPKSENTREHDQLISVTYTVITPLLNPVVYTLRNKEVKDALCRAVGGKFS
In short: as §1

[15] = target: T15, OR10J3 (Homo sapiens) (UniProt Q5JRS4)
T15 sequence (whole entry): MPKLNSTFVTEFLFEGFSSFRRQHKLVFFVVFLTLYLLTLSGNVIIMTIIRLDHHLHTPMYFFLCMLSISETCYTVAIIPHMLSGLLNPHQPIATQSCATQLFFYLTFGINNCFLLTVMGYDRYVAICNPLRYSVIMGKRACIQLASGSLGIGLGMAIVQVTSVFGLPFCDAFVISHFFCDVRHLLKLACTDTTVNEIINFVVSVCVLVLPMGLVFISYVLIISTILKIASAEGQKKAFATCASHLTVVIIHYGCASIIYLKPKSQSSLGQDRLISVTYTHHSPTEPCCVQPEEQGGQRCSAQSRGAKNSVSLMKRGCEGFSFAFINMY
In short: as §1

[16] = target: T16, OR10K1 (Homo sapiens) (UniProt Q8NGX5)
T16 sequence (whole entry): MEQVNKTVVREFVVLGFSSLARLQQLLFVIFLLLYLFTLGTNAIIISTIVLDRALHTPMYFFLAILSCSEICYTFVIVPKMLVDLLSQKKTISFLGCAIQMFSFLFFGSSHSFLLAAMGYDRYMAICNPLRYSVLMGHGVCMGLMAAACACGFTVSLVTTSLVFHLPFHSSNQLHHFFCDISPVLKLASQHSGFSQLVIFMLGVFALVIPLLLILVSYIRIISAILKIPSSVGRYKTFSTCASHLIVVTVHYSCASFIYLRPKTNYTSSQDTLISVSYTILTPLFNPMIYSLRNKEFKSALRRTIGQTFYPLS
In short: as §1

[17] = target: T17, OR10P1 (Homo sapiens) (UniProt Q8NGE3)
T17 sequence (whole entry): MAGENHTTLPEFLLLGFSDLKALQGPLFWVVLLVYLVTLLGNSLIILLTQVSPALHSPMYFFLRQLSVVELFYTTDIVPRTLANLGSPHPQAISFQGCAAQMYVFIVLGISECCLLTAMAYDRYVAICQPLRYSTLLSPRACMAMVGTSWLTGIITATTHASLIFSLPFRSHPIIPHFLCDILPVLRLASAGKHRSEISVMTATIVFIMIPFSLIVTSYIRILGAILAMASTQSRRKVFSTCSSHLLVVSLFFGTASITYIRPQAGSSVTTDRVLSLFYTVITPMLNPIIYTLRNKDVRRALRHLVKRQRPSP
In short: as §1

[18] = target: T18, OR10Q1 (Homo sapiens) (UniProt Q8NGQ4)
T18 sequence (whole entry): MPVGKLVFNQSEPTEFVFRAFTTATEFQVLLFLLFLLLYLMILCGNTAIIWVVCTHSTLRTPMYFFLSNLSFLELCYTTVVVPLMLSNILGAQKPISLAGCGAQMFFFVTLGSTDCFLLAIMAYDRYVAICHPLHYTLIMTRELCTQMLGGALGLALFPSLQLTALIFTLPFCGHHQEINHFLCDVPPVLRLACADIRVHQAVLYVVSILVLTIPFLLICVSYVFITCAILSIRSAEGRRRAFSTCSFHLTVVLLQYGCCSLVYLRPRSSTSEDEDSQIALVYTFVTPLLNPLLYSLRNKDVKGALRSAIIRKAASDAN
In short: as §1

Measured: odorant receptor agonist call;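 further: active if original authors judged signal statistically different from baseline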

c1ccccc1
inactive: [1] | [2]

CCCCCCC=CCCC=O
inactive: all assays above
